High-throughput results deposited in PubChem BioAssay by Broad Institute.
SR-BI DiI inh = inhibitors of SR-BI mediated HDL lipid uptake, primary screen, ldlA[mSR-BI] cells, fluorescence, single point; Scavenger receptor class B member 1 (Mus musculus), Q61009; ldlA[mSR-BI] CHO cells, DiI-HDL uptake fluorescence, 3 h; inhibition, % at 12.5 µM; 320,000 compounds, 0.96% hits; AID 488896, 2010;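 active = mean replicate inhibition of at least 70% and a set share of replicates each scoring 70 or more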
Target sequence (Q61009 whole entry, looked up): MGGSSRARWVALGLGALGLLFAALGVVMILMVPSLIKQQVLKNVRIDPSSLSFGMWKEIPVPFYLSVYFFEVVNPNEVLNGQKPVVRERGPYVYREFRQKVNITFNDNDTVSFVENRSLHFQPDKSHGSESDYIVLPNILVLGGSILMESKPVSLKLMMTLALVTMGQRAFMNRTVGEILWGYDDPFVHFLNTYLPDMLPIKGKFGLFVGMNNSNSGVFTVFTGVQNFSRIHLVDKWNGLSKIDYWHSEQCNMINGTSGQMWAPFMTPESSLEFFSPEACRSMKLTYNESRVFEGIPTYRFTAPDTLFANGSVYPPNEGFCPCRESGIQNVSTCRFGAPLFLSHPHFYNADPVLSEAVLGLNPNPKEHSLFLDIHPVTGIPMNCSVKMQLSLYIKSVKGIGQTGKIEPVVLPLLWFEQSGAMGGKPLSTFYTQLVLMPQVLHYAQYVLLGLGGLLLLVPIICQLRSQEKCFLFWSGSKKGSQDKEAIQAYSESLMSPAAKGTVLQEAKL
PvdQ inh = P. aeruginosa PvdQ acylase inhibitors, primary screen, biochemical, fluorescence, plate reader and imaging, single point; purified PvdQ acylase; inhibition, % at 10 µM; 340,000 compounds, 0.063% hits; in the data active = inhibition above about 30%, passing the limit was not always enough
dFosB act = activators of delta FosB homodimer, primary screen, biochemical, fluorescence polarization, TAMRA-CDK5 oligo, single point | purified delta FosB; percent of positive-control signal above neutral wells | Protein FosB (Mus musculus), P13346 | 340,000 compounds, 0.99% hits | activation, % at 25 µM | AID 493131, 2011;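 active = mean activation above about 17%, with every replicate also reaching it, limit read from the data, passing the limit was not always enough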
Ecoli rRNA inh = reduced GFP signal of wild-type E. coli, primary screen, bacterial rRNA inhibitor project, GFP/RFP fluorescence, OD600, single point; 350,000 compounds, 1.6% hits; E. coli WT GFP vs humanized-ribosome RFP mutants, 24 h; hits give low values; DMSO median 0, no signal -100; AID 720706, 2013; GFP signal change (wild-type ribosome), % (concentration not given with the values);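 active = significant combined selectivity score with lowered wild-type GFP, culture density cut under 30%, mutant RFP and density less affected; inactive = any of these conditions unmet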
SR-BI uptake up = activators of SR-BI mediated DiI-HDL uptake, primary screen, ldlA[mSR-BI] CHO cells, DiI fluorescence; 3 h; 100 = double the neutral-control signal; activation, % at 12.5 µM; 320,000 compounds, 0.096% hits;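 active = mean replicate activation of at least 60% and every replicate at or above 60%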
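Material: SR-BI-overexpressing, LDLR-lacking CHO cells; schedule: compound exposure 3 h, 37 °C; reagent: DiI-labelled HDL at 10 µg/mL final; technique: bottom-read fluorescence, 550/595 nm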
Xi reactivation = activators of inactive X chromosome reactivation, primary screen, imaging, XiGFP fibroblasts, GFP high-content imaging, set 2. AID 743238, 2013. activation, % at 7.58 µM. XiGFP mouse fibroblasts, % GFP-positive cells imaging, 3 d; cells co-treated with 5-aza-dC sensitizer; scaled so ellipticine positive control = 100%. 360,000 compounds, 0.055% hits;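 active = mean normalized replicate activation at least 10% and every replicate at or above 10%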
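System: 68-5-11 XiGFP fibroblast line | Buffer or medium: DMEM containing 5-aza-dC | Compound: Single point | Times: Compounds 3 days, fix/stain 15 min at room temperature | Benchmarks: Positive control ellipticine, 6 µM final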
Large screens that a line does not name were inactive. Compounds with a hit are over-represented: about 2.6% of the library has one in this group of screens.

CCC(C)Sc1ccc([C@H]2N[C@@](CC(C)C)(C(=O)OC)[C@H]3C(=O)N(CC)C(=O)[C@@H]23)cc1 (some centres not stated)	none
FC(F)(F)c1cccc(NC(=S)Nc2ccc(Cl)c(Cl)c2)c1	Ecoli rRNA inh -49
CO[C@H]1CN(C)C(=O)c2ccc(NS(C)(=O)=O)cc2OC[C@@H](C)N(Cc2ccccn2)C[C@H]1C	none (no result: SR-BI DiI inh, PvdQ inh, dFosB act, SR-BI uptake up)
Cc1ccc2nc(-c3ccc(N)cc3)sc2c1	Ecoli rRNA inh -44
Cc1ccc(NC(=O)c2ccc(Nc3c([N+](=O)[O-])cc([N+](=O)[O-])cc3[N+](=O)[O-])cc2)cc1	SR-BI DiI inh 102
Cc1ccc2nc(Nc3nc(-c4ccccc4)cc(=O)[nH]3)nc(C)c2c1	none (no result: Ecoli rRNA inh, Xi reactivation)
COC(CNC(=O)c1ccc2nc(-c3ccccc3)c(-c3ccccc3)nc2c1)OC	SR-BI DiI inh 79.8
O=C1/C(=C/c2ccc([N+](=O)[O-])cc2)Oc2cc(O)ccc21	PvdQ inh 69
C=CCOc1ccc(/C=C/C(=O)OCC(=O)N2CCN(S(=O)(=O)c3ccc(C)cc3C)CC2)cc1	none
O=[N+]([O-])c1ccc(O)c(/C=N/Nc2ccc(Cl)nn2)c1	SR-BI DiI inh 106 (no result: Ecoli rRNA inh, Xi reactivation)
CC(=O)c1cccc(NC(=O)COC(=O)C2CCCN2C(=O)c2cccs2)c1 (configuration not stated)	Ecoli rRNA inh -18
COc1ccc(-c2nc(C)ncc2-c2ccc(Cl)cc2)c(O)c1	none
Cn1c(SCC(=O)CC(=O)Nc2ccccc2)nnc1-c1ccc(O)cc1	Ecoli rRNA inh -18 (no result: SR-BI DiI inh, SR-BI uptake up, Xi reactivation)
O=c1c2ccccc2nc(N/N=C/c2ccc(O)cc2)n1O	none (no result: Ecoli rRNA inh, Xi reactivation)
CNNC(=S)Nc1cccc(C(F)(F)F)c1	none (no result: SR-BI DiI inh, PvdQ inh, dFosB act, Ecoli rRNA inh, SR-BI uptake up)
CCCN1C(=O)/C(=C/c2ccco2)SC1=Nc1ccc(OC)cc1	SR-BI DiI inh 79 (no result: Ecoli rRNA inh, Xi reactivation)
CC(C)(C)NC(=O)CC1C[C@H](C(=O)N2CCOCC2)[C@@]2(C)c3[nH]c4ccccc4c3CCN2C1=O (some centres not stated)	SR-BI DiI inh 77
CN(C)c1ccc(NC(=O)/C=C/c2c(Cl)cccc2Cl)cc1	SR-BI DiI inh inconclusive
CCOC(=O)N1CCC(N2Cc3cccc(C(=O)Nc4ccccc4OC)c3C2=O)CC1	Ecoli rRNA inh -21.1
O=C(NN=C(Cc1ccccc1)Cc1ccccc1)c1ccccc1O	SR-BI uptake up 299
CC1(C(=O)NCc2ccccc2)CSCC(=O)N1CCc1c[nH]c2ccccc12 (configuration not stated)	Ecoli rRNA inh -41 (no result: SR-BI DiI inh, PvdQ inh, dFosB act, SR-BI uptake up)
CC(C)C[C@H]1CN([C@@H](Cc2ccc(O)cc2)CN2CCC[C@H]2CN2C(=O)C(=O)NC[C@@H]2Cc2ccc(O)cc2)C(=O)C(=O)N1CCc1ccccc1	Ecoli rRNA inh -28 (no result: SR-BI DiI inh, PvdQ inh, dFosB act, SR-BI uptake up)
O=c1[nH]c(=O)n([C@H]2C[C@H](O)[C@@H](CO)O2)cc1C(F)(F)F	Xi reactivation 25 (no result: Ecoli rRNA inh)
Cc1ccccc1NC(=O)c1ccc(N/N=C/c2ccccc2O)c([N+](=O)[O-])c1	none (no result: Ecoli rRNA inh, Xi reactivation)
CCN(CC)CCOC(=O)c1ccc(NC(=O)CCCN2C(=O)/C(=C\c3cccs3)SC2=S)cc1	Ecoli rRNA inh -27 (no result: SR-BI uptake up)
COC(=O)c1c(-c2ccc(OC)cc2)sc2ccc(N3CCOCC3)cc12	none
Cn1nc(C(F)(F)F)c2cc(C(=O)Nc3ccc(C(F)(F)F)cc3)sc21	SR-BI DiI inh 84, Ecoli rRNA inh -39
Cc1cccc(C)c1NC(=O)CN(C)C(C)C(=O)Nc1ccccc1-c1ccccc1 (configuration not stated)	Ecoli rRNA inh -25
O=C(N/N=C/c1cccn1-c1ccc([N+](=O)[O-])cc1)c1cccnc1	SR-BI DiI inh 89
COc1ccccc1CCC(=O)Nc1ccc2c(c1)CN(Cc1ccc(CO)o1)CC2	SR-BI DiI inh 77
Nc1ccccc1-c1nc2ccccc2c(=O)o1	none (no result: SR-BI DiI inh, SR-BI uptake up)
O=C(N/N=C/c1ccc2c(c1)OCO2)c1cc(-c2ccccc2)nc2ccccc12	none
CCCCCCCCCCOC(=O)Cn1c(COc2cccc(C)c2)[n+](C)c2ccccc21	dFosB act inconclusive
O=C(c1ccc(S(=O)(=O)NCc2ccco2)cc1)N1CCCC1	none
CC(=O)c1ccc(OCC(O)CN2CCN(S(=O)(=O)c3c(C)c(C)cc(C)c3C)CC2)cc1 (configuration not stated)	SR-BI DiI inh 86
